# Active and inactive are the calls of the source. The rule behind the calls is not given here.
# Columns and labels:
# Vitamin D3 receptor = molecular target: T1, Vitamin D3 receptor (Homo sapiens, UniProt P11473); assay: Displacement of [3H]-1,25D3 from C-terminal GST-tagged human recombinant VDR LBD expressed in Escherichia coli BL21 (DE3) after 16 hrs by radioligand binding assay
# T1 sequence (P11473 whole entry): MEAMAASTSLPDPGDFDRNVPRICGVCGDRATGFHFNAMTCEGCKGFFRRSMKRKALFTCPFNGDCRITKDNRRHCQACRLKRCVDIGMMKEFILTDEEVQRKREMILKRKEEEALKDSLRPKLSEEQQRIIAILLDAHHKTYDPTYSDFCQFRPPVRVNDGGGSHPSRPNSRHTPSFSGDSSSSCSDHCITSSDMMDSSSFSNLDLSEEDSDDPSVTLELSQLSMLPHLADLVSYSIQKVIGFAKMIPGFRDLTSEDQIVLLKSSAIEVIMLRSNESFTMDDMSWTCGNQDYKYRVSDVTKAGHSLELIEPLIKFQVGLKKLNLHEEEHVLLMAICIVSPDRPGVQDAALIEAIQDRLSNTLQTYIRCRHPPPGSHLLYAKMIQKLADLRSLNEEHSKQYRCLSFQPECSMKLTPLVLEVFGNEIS
# [1] = molecular target: T2, Vitamin D3 receptor (Rattus norvegicus) (UniProt P13053); assay: Covalent binding affinity to rat VDR LBD (116 to 423 residues, 165-211 residues) assessed as time duration for complete covalent bond formation with protein at 5 equivalents by ESI-MS analysis
# T2 sequence (whole entry): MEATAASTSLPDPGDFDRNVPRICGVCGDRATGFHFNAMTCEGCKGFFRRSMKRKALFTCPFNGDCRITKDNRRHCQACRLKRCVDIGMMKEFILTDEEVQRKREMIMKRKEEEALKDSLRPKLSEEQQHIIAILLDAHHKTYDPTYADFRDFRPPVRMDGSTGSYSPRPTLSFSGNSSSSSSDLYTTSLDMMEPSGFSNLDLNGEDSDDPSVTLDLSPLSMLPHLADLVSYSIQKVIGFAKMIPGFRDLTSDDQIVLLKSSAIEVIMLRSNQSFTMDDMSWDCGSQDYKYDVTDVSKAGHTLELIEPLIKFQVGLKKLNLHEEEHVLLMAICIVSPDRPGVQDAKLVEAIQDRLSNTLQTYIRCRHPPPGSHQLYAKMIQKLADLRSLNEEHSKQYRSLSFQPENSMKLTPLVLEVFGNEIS
# In short: (§1)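 Rat VDR-LBD (residues 116−423, Δ165−211) concentrated in 50 mM ammonium acetate pH 6.5, 10 μM, incubated with 5 equiv ligand at room temperature. Samples sampled over time (up to 6 h, or 24 h), infused at 30 μL/min, analysed by positive-ion ESI-MS, m/z 100−4000. Spectra deconvoluted to unmodified versus ligand-adduct protein mass peaks.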
# [2] = molecular target: T2, Vitamin D3 receptor (Rattus norvegicus); assay: Covalent binding affinity to rat VDR LBD (116 to 423 residues, 165-211 residues) at 5 equivalents by ESI-MS analysis; in short: as §1
# [3] = molecular target: T3, Vitamin D3 receptor (Homo sapiens) (UniProt P11473); assay: Displacement of [3H]-1,25D3 from C-terminal GST-tagged human recombinant VDR LBD expressed in Escherichia coli BL21 (DE3) after 16 hrs by radioligand binding assay relative to 1,25D3
# T3 sequence (whole entry): T1 sequence (P11473 whole entry)
# In short: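 Competitive binding against [3H]-1,25D3 using human VDR-LBD expressed as C-terminal GST fusion from pGEX-VDR in E. coli BL21; IC50 derived.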
# [4] = molecular target: T2, Vitamin D3 receptor (Rattus norvegicus); assay: Irreversible covalent binding affinity to rat VDR LBD (116 to 423 residues, 165-211 residues) at 2 equivalents after 24 hrs followed by compound wash out and subsequent addition of 10 equivalents of 1,25D3 and measured after 24 hrs by ESI-MS analysis
# In short: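 Rat VDR-LBD (Δ165−211) incubated with ligand for 24 h; covalent adduct confirmed by ESI-MS, then buffer exchanged to ligand-free buffer and 10 equiv 1,25D3 added. Positive-ion ESI-MS read for retained modified versus exchanged protein peaks.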
# [5] = molecular target: T3, Vitamin D3 receptor (Homo sapiens); assay: Agonist activity at human full-length VDR expressed in African green monkey COS7 cells by osteopontin luciferase reporter gene assay; assay type: cell-based
# In short: (§2)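 Dual luciferase reporter in Cos7 or HEK293 cells cotransfected with full-length human VDR plasmid (pCMX-hVDR), reporter carrying three copies of osteopontin VDRE (SPPx3-TK-Luc) and sea pansy luciferase control (pRL-CMV). Activity normalized to 1,25D3 set as 1: 10−8 M in Cos7, 10−9 M in HEK293.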
# [6] = molecular target: T3, Vitamin D3 receptor (Homo sapiens); assay: Agonist activity at human full-length VDR expressed in HEK293 cells by osteopontin luciferase reporter gene assay; assay type: cell-based; in short: as §2
# [7] = molecular target: T2, Vitamin D3 receptor (Rattus norvegicus); assay: Covalent binding affinity to rat VDR LBD (116 to 423 residues, 165-211 residues) assessed as covalently modified protein level at 5 equivalents by ESI-MS analysis; settings: TDE = time-dependent effect; in short: as §1
# [8] = molecular target: T2, Vitamin D3 receptor (Rattus norvegicus); assay: Covalent binding affinity to rat VDR LBD (116 to 423 residues, 165-211 residues) at 2 equivalents after 24 hrs by ESI-MS analysis
# [9] = molecular target: T2, Vitamin D3 receptor (Rattus norvegicus); assay: Covalent binding affinity to rat VDR LBD (116 to 423 residues, 165-211 residues) at 5 equivalents after 30 hrs by ESI-MS analysis
Compound,IC50 (Vitamin D3 receptor) [nM],TIME [1] [h],Activity [2],Ratio IC50 [3],Activity [4],Activity [5],Activity [6],Activity [7],Activity [8],Activity [9]
C=C1[C@H](O)CC(=C/C=C2\CCC[C@]3(C)[C@@H]([C@H](C)CCC(=O)/C=C/C)CC[C@@H]23)C[C@H]1O,1.8,3,Active,0.034,Active,Active,Active,Tde,Active,–
C=C1[C@H](O)CC(=C/C=C2\CCC[C@]3(C)[C@@H]([C@H](C)C(=O)/C=C/C=C/C)CC[C@@H]23)C[C@H]1O,2.3,–,–,0.022,–,Active,Active,–,–,Active
C=CC(=O)CC[C@@H](C)[C@H]1CC[C@H]2/C(=C/C=C3C[C@@H](O)C(=C)[C@H](O)C3)CCC[C@]12C,1.1,1.5,Active,0.055,Active,Active,Active,Tde,Active,–

# — ChEMBL document CHEMBL4130631, “Identification of the Histidine Residue in Vitamin D Receptor That Covalently Binds to Electrophilic Ligands” (J Med Chem, 2018)
